Data: ChEMBL document CHEMBL1811774, “Chromone, a privileged scaffold for the development of monoamine oxidase inhibitors” (J Med Chem, 2011)

Assays:
[1] = molecular target: T1, Amine oxidase [flavin-containing] A (Homo sapiens, UniProt P21397); test: Inhibition of human MAO-A assessed as inhibition of p-tyramine oxidation to p-hydroxyphenyl-acetaldehyde at 100 uM after 15 mins by fluorimetric method; settings: 0.25 h
T1 sequence (P21397 whole entry): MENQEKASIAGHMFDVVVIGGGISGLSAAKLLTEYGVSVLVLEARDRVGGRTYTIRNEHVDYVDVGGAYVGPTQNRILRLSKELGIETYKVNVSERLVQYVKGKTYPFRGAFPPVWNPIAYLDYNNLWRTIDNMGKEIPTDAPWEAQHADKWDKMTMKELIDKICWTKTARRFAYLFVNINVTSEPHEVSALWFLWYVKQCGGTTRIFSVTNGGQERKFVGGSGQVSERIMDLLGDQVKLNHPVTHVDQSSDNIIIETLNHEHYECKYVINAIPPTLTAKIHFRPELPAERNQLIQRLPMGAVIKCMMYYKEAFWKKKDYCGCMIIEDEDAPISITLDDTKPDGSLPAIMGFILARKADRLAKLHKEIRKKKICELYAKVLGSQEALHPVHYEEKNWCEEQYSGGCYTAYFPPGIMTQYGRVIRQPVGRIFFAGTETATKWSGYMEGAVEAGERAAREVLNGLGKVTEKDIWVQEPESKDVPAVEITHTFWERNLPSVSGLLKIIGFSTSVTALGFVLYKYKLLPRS

[2] = molecular target: T2, Amine oxidase [flavin-containing] B (Homo sapiens, UniProt P27338); test: Inhibition of human MAO-B assessed as inhibition of p-tyramine oxidation to p-hydroxyphenyl-acetaldehyde after 15 mins by fluorimetric method
T2 sequence (P27338 whole entry): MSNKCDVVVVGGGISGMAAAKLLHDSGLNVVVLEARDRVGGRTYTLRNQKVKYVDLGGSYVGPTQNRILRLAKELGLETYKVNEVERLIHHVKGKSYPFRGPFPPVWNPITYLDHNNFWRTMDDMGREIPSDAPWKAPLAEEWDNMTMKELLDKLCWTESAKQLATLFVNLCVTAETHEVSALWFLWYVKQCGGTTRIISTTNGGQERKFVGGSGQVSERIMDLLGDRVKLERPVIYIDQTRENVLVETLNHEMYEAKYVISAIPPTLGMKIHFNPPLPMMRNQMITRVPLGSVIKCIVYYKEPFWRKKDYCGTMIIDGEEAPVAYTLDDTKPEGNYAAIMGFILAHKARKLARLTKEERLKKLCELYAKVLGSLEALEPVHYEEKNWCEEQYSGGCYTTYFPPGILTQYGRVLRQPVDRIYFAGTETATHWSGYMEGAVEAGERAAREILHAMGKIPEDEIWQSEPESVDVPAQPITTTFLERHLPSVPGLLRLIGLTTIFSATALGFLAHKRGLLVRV

Homo sapiens = organism: Homo sapiens; test: Selectivity index, ratio of IC50 for human MAO-A to IC50 for human MAO-B
[3] = molecular target: T1, Amine oxidase [flavin-containing] A; test: Inhibition of human MAO-A assessed as inhibition of p-tyramine oxidation to p-hydroxyphenyl-acetaldehyde after 15 mins by fluorimetric method
Outline: (§1)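 Microsomal recombinant hMAO-A or hMAO-B from baculovirus-infected BTI-TN5B1-4 insect cells. Enzyme was set to oxidize 165 pmol p-tyramine/min (MAO-A 1.1 μg, MAO-B 7.5 μg protein). It was preincubated with compound 15 min at 37 C in 0.05 M sodium phosphate, pH 7.4. Reaction started with final 200 μM Amplex Red, 1 U/mL HRP and 1 mM p-tyramine. H2O2-derived resorufin fluorescence (ex 545/em 590) read over 15 min at 37 C, background-subtracted, against vehicle controls. Highest concentration 100 μM or 1 mM; mean ± SEM, n = 5.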

[4] = molecular target: T2, Amine oxidase [flavin-containing] B; test: Inhibition of human MAO-B assessed as inhibition of p-tyramine oxidation to p-hydroxyphenyl-acetaldehyde at 100 uM after 15 mins by fluorimetric method; settings: 0.25 h; outline: as §1
[5] = molecular target: T2, Amine oxidase [flavin-containing] B; test: Inhibition of human MAO-B assessed as inhibition of p-tyramine oxidation to p-hydroxyphenyl-acetaldehyde at 1 mM after 15 mins by fluorimetric method; settings: 0.25 h, 1000 µM; outline: as §1
[6] = molecular target: T2, Amine oxidase [flavin-containing] B; test: Reversible inhibition of human MAOB expressed assessed as inhibition of p-tyramine oxidation to p-hydroxyphenyl-acetaldehyde at 100 uM measured before repeated washing by centrifugation-ultrafiltration method
Outline: (§2)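 Recombinant hMAO-B preincubated with a single compound concentration for 15 min at 37 C in 0.05 M sodium phosphate, pH 7.4. One aliquot kept at 4 C, unwashed. The rest was ultrafiltered through a 30 kDa membrane (9000g, 20 min, 4 C), resuspended and spun twice more.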

[7] = molecular target: T2, Amine oxidase [flavin-containing] B; test: Irreversible inhibition of human MAOB expressed assessed as inhibition of p-tyramine oxidation to p-hydroxyphenyl-acetaldehyde at 100 uM measured after repeated washing by centrifugation-ultrafiltration method; outline: as §2

| Structure (SMILES) | inhibition (INH) [1] | IC50 [2] | Ratio IC50 (Homo sapiens) | IC50 [3] | inhibition (INH) [4] | also measured |
| --- | --- | --- | --- | --- | --- | --- |
| O=C(Nc1ccc(C(F)(F)F)cc1)c1coc2ccccc2c1=O | Not Active | 110 nM | > 909 | – | – | – |
| O=C(Nc1ccc(O)c(O)c1)c1cc(=O)c2ccccc2o1 | – | 2660 nM | 0.071 | 190 nM | – | – |
| O=C(Nc1ccc(OC(F)(F)F)cc1)c1cc(=O)c2ccccc2o1 | Not Active | – | – | – | Not Active | – |
| O=C(NC1CCCCC1)c1cc(=O)c2ccccc2o1 | Not Active | – | – | – | – | inhibition (INH) [5]: Not Active |
| COc1ccc(NC(=O)c2coc3ccccc3c2=O)cc1OC | Not Active | 2330 nM | > 43 | – | – | – |
| CCCNC(=O)c1coc2ccccc2c1=O | Not Active | 37700 nM | > 2.7 | – | – | – |
| COc1ccc(NC(=O)c2coc3ccccc3c2=O)cc1O | – | 76 nM | 110 | 8340 nM | – | – |
| O=C(Nc1ccc(O)cc1)c1coc2ccccc2c1=O | – | 64 nM | 74 | 4760 nM | – | inhibition at 100 µM [6]: 60.3%; inhibition at 100 µM [7]: 23.5% |
| O=C(Nc1ccc(Cl)cc1)c1cc(=O)c2ccccc2o1 | Not Active | – | – | – | Not Active | – |
| O=C(Nc1ccc([N+](=O)[O-])cc1)c1coc2ccccc2c1=O | – | 11800 nM | 0.94 | 11100 nM | – | – |
| O=C(Nc1ccccc1)c1cc(=O)c2ccccc2o1 | Not Active | – | – | – | Not Active | – |
| O=C(Nc1ccc(O)cc1)c1cc(=O)c2ccccc2o1 | – | 41900 nM | 1.6 | 65200 nM | – | – |
| CCCNC(=O)c1cc(=O)c2ccccc2o1 | Not Active | – | – | – | – | inhibition (INH) [5]: Not Active |
| O=C(NC1CCCCC1)c1coc2ccccc2c1=O | Not Active | 930 nM | > 107 | – | – | – |
| COc1ccc(NC(=O)c2cc(=O)c3ccccc3o2)cc1O | Not Active | – | – | – | Not Active | – |
| O=C(Nc1ccc(OC(F)(F)F)cc1)c1coc2ccccc2c1=O | Not Active | 1080 nM | > 93 | – | – | – |
| COc1ccc(NC(=O)c2cc(=O)c3ccccc3o2)cc1OC | Not Active | – | – | – | Not Active | – |
| O=C(Nc1ccc(C(F)(F)F)cc1)c1cc(=O)c2ccccc2o1 | Not Active | – | – | – | Not Active | – |
| O=C(Nc1ccc([N+](=O)[O-])cc1)c1cc(=O)c2ccccc2o1 | Not Active | – | – | – | Not Active | – |
| O=C(Nc1ccc(O)c(O)c1)c1coc2ccccc2c1=O | – | 160 nM | 2.7 | 430 nM | – | – |
